Experimental data reported in ChEMBL document CHEMBL4699532, “Decoding the Papain Inhibitor from Streptomyces mobaraensis as Being Hydroxylated Chymostatin Derivatives: Purification, Structure Analysis, and Putative Biosynthetic Pathway” (J Nat Prod, 2020).

Legend:
[1] = Inhibition of chymotrypsin (unknown origin) using sucAAPFamc substrate preincubated for 10 mins followed by addition of substrate and measured every 30 sec for 60 mins by fluorescence based assay; parameters: species or system Homo sapiens
Method in brief: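 Chymotrypsin, 1.5 nM final (added as 15 nM stock), preincubated with inhibitor for 10 min at 30 °C in 100 mM Tris pH 7.8, 10 mM CaCl2. Started with sucAAPFamc (added as 15 μM stock). AMC release read every 30 s for 60 min (ex 350, em 450 nm), in triplicate. IC50 from fitted data.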

Papain = biological target: T1, Papain (Carica papaya, UniProt P00784); test: Inhibition of papaya papain using cbzFRamc substrate preincubated for 10 mins followed by addition of substrate and measured every 30 sec for 60 mins by fluorescence based assay
T1 sequence (P00784 whole entry): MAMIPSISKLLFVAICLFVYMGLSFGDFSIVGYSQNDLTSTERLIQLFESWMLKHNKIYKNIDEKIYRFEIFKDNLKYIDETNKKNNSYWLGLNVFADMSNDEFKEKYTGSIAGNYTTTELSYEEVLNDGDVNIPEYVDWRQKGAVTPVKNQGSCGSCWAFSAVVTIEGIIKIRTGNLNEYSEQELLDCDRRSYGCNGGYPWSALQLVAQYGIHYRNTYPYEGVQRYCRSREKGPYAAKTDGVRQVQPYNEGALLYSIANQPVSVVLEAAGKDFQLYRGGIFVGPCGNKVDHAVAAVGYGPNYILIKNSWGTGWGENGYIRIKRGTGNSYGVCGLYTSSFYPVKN
Method in brief: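 Papain, 1.5 nM final (added as 15 nM stock), preincubated with inhibitor for 10 min at 30 °C in 50 mM phosphate pH 6.8, 10 mM EDTA, 2 mM DTT. Started with 50 μM cbzFRamc. AMC release read every 30 s for 60 min (ex 350, em 450 nm), in triplicate. IC50 from fitted data.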

Papain (Carica papaya) = biological target: T2, Papain (Carica papaya) (UniProt P00784); test: Binding affinity to papaya papain assessed as change in melting temperature at 200 uM incubated for 15 mins by scanning fluorimetry
T2 sequence (whole entry): T1 sequence (P00784 whole entry)
Method in brief: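 Melting followed by tryptophan fluorescence at 330 and 350 nm during 1 °C/min heating (differential scanning fluorimetry), run in duplicate. Shift taken as difference from the enzyme's melting point.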

Homo sapiens = species: Homo sapiens; test: Binding affinity to chymotrypsin (unknown origin) assessed as change in melting temperature at 200 uM incubated for 15 mins by scanning fluorimetry
Method in brief: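 20 μM chymotrypsin held on ice for 15 min with 200 μM inhibitor in 100 mM Tris pH 7.8, 10 mM CaCl2. Melting followed by tryptophan fluorescence at 330 and 350 nm during 1 °C/min heating (differential scanning fluorimetry), run in duplicate. Shift taken as difference from the enzyme's melting point.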

Row | IC50 [1] [nM] | IC50 (Papain) [nM] | ΔTm (Papain (Carica papaya)) [°C] | ΔTm (Homo sapiens) [°C] | Compound
1 | 4.8 | 6.3 | 0.9 | 15.1 | CC(C)[C@H](NC(=O)[C@@H](NC(=O)N[C@@H](Cc1ccc(O)cc1)C(=O)O)[C@H]1CCNC(=N)N1)C(=O)N[C@H](C=O)Cc1ccc(O)cc1
2 | 7 | 17.8 | 0.9 | 13.5 | CC(C)[C@H](NC(=O)[C@@H](NC(=O)N[C@@H](Cc1ccc(O)cc1)C(=O)O)[C@H]1CCNC(=N)N1)C(=O)N[C@H](C=O)Cc1ccccc1
3 | > 30000 | 3.4 | 0.9 | 1.7 | CC(C)[C@H](NC(=O)[C@H](CCCNC(=N)N)NC(=O)N[C@@H](Cc1ccccc1)C(=O)O)C(=O)N[C@H](C=O)CCCNC(=N)N [ANTIPAIN]
4 | > 30000 | 2.2 | 1 | 0.2 | CC(=O)N[C@@H](CC(C)C)C(=O)N[C@@H](CC(C)C)C(=O)N[C@H](C=O)CCCNC(=N)N [LEUPEPTIN]
